pIC50: −log10 of the molar value.
Experiments:
Acetylcholinesterase = Acetylcholinesterase (Electrophorus electricus, UniProt O42275); assay: Inhibition of electric eel AChE using S-acetylthiocholine iodide as substrate preincubated for 60 mins followed by substrate addition measured after 5 mins by Ellman's method
Cholinesterase = Cholinesterase (Equus caballus, UniProt P81908); assay: Inhibition of equine serum BuChE using S-butyrylthiocholine iodide as substrate preincubated for 60 mins followed by substrate addition measured after 5 mins by Ellman's method
How it was run: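 Equine serum BChE (0.1 U/mL) in 100 mM sodium phosphate, pH 8, was preincubated at 37°C for 60 min with seven inhibitor concentrations (top 1×10^-5 M; stocks in acetonitrile:water 1:9). Added mix contained BTCh 2.5 mM and DTNB 3.4 mM. A412 was read for 5 min at 37°C, with enzyme-free blank subtracted. Triplicates.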

Sequence of Cholinesterase (P81908 whole entry): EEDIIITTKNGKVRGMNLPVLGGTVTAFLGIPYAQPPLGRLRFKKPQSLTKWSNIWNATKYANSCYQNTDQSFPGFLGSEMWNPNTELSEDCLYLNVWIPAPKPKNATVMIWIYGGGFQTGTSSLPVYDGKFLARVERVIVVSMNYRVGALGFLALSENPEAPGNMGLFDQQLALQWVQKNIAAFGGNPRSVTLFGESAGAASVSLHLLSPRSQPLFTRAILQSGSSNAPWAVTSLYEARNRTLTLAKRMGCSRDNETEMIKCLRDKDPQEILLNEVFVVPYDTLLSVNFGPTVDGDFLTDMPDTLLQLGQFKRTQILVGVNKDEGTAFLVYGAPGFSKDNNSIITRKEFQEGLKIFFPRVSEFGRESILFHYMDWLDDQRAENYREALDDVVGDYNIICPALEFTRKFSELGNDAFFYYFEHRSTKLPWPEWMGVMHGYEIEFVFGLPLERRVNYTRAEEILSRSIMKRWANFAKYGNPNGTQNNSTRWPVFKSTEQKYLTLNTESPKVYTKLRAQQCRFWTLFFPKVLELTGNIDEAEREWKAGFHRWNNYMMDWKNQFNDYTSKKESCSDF
Sequence of Acetylcholinesterase (O42275 whole entry): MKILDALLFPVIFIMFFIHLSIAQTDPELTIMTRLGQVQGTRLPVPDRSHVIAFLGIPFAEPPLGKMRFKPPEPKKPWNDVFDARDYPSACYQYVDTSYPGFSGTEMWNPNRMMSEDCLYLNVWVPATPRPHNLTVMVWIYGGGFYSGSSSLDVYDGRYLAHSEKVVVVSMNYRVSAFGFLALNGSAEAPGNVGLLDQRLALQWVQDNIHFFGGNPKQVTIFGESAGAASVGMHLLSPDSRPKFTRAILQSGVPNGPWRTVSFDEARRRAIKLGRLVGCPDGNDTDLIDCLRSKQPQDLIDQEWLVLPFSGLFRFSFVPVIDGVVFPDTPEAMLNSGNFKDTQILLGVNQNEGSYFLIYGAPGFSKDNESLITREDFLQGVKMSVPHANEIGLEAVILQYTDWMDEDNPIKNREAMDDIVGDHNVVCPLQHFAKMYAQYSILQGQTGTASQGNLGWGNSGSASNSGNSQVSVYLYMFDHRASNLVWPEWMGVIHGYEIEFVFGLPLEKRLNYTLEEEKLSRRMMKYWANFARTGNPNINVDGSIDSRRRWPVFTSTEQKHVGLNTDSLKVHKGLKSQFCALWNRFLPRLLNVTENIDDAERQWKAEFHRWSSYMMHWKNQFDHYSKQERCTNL

SMILES	pIC50 (Acetylcholinesterase)	pIC50 (Cholinesterase)
CN(C)C(=O)Oc1cc(OC(=O)N(C)C)cc(C(O)CN2CCCCC2)c1 (stereo not given)	< 4.00	7.00
CN(C)C(=O)Oc1cc(OC(=O)N(C)C)cc(C(O)CNc2ccccc2)c1 (stereo not given)	< 4.00	5.62
CN(C)C(=O)Oc1cc(OC(=O)N(C)C)cc(C(O)CNC2CCCCC2)c1 (stereo not given)	< 4.00	6.65
CN(C)C(=O)Oc1cc(OC(=O)N(C)C)cc(C(O)CNC(C)(C)c2ccccc2)c1 (stereo not given)	< 4.00	6.32
CN(C)C(=O)Oc1cc(OC(=O)N(C)C)cc(C(O)CN2CCCC2)c1 (stereo not given)	4.38	6.60
CCN(C)C(=O)Oc1cc(OC(=O)N(C)CC)cc(C(O)CNC(C)(C)C)c1 (stereo not given)	< 4.00	6.95
C#Cc1cccc(NCC(O)c2cc(OC(=O)N(C)C)cc(OC(=O)N(C)C)c2)c1 (stereo not given)	< 4.00	6.16
CN(C)C(=O)Oc1cc(OC(=O)N(C)C)cc(C(O)CNc2ccc(I)cc2)c1 (stereo not given)	< 4.00	5.33
CCN(C)C(=O)Oc1cc(OC(=O)N(C)CC)cc(C(O)CN2CCCCC2)c1 (stereo not given)	< 4.00	6.97
CN(C)C(=O)Oc1cc(OC(=O)N(C)C)cc(C(O)CNC2CCCC2)c1 (stereo not given)	4.18	6.88

— ChEMBL document CHEMBL4007382 (Eur J Med Chem, 2017)
